Assay [1] concerns the target Muscarinic acetylcholine receptor. Put plainly: In vitro binding affinity for muscarinic receptor by displacing [3H]quinuclidinyl benzilate binding on rat brain homogenate. In kind it is tissue-based. Put shortly: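 Two concentration–response curves, five concentrations covering 3 decades, triplicates. IC50 estimated from hand-drawn log concentration–response curves and converted to Ki with Cheng–Prusoff equation.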

Assay [2] has the same target. Put plainly: In vitro binding affinity for muscarinic receptor by displacing [3H]quinuclidinyl benzilate binding on rat brain stem homogenate. In kind it is tissue-based. Put shortly:
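Two full curves, five test concentrations over 3 decades in triplicate. Hand-drawn log curves gave IC50; Ki by Cheng–Prusoff.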

Assay [3] has the same target. Put plainly: In vitro binding affinity for muscarinic receptor by displacing [3H]oxotremorine-M binding on rat brain homogenate. In kind it is tissue-based. Put shortly:
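Duplicate full curves of five drug concentrations over 3 decades, triplicate points. IC50 taken from hand-drawn log curves; Ki via Cheng–Prusoff.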

The target in assay [4] is T1, Muscarinic acetylcholine receptor M1 (Rattus norvegicus, UniProt P08482).
T1 sequence (P08482 whole entry): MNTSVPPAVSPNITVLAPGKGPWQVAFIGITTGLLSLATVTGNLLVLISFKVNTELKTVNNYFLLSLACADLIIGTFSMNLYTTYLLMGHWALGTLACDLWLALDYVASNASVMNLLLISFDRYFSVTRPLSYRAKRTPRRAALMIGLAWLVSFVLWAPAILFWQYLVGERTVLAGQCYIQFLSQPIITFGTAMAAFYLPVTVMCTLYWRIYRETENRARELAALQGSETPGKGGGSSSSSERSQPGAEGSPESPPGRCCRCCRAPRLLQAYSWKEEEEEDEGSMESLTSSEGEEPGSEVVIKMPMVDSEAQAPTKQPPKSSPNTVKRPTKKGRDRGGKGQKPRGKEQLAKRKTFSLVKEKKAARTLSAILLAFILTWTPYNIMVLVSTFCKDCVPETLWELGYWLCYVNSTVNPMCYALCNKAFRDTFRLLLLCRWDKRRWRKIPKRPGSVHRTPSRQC
In words: In vitro binding affinity for muscarinic M1 receptor by displacing [3H]pirenzepine binding on rat brain homogenate. In kind it is tissue-based. Put shortly:
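Two complete curves, five test concentrations spanning 3 decades, each in triplicate. IC50 read from hand-drawn log concentration–response curves, converted to Ki by Cheng–Prusoff.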

The species named for assay [5] is Rattus norvegicus. In words: Ratio of binding affinity at [3H]quinuclidinyl benzilate binding on rat brain homogenate to [3H]- Oxotremorine-M binding on rat brain homogenate. The format is functional. Put shortly:
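Ago ratio computed as Ki from [³H]QNB binding to whole rat brain homogenate divided by Ki from [³H]oxotremorine-M binding to whole rat brain homogenate.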

Assay [6] is filed under the species Rattus norvegicus. In words: Ratio of binding affinity at [3H]quinuclidinyl benzilate binding on rat brain stem homogenate to [3H]pirenzepine binding on rat brain homogenate.
Assay [7] addresses Muscarinic acetylcholine receptor M2 (Mus musculus) (UniProt Q9ERZ4). Put plainly: In vivo determination of peripheral M2 receptor mediated tremor, cholinergic side effect.
Assay [8] shares this target. Put plainly: In vivo determination of peripheral M2 receptor mediated salivation, cholinergic side effect.
The target is the same in assay [9]. In words: In vivo determination of peripheral M2 receptor mediated hypothermia, cholinergic side effect.

These results are taken from ChEMBL document CHEMBL1127749 (J Med Chem, 1994).

In general, Ki refers to the equilibrium dissociation constant of an inhibitor or competing ligand from its target. Higher therefore signals weaker binding. By ED50 is commonly meant the midpoint of the dose-response relation. Low readings indicate greater potency, high ones weaker potency.

Structures are written as SMILES.

In the case of `C=Cn1nnc(C2=CCCN(C)C2)n1`, the Ki in [1] came out at 230 nM; in [2], 90 nM; in assay [3], 92 nM; in assay [4], 120 nM. Besides, the Ratio in the assay filed under Rattus norvegicus [5] amounted to 2.5; in the assay filed under Rattus norvegicus [6], 0.8.
Consider `CCn1nnc(C2CCCNC2)n1` (racemic), for which the Ki in assay [3] is 230 nM; in [4], 1100 nM.
`C=Cn1ncc(C2=CCCN(C)C2)n1`: the figures for the inhibition constant Ki in [3] and in assay [4] were 33 nM and 40 nM, respectively.
On the same counts, the results for `Cn1nnc(C2CCCNC2)n1` (racemic) are 33 nM and 2300 nM.
With `CN1CCC=C(c2nnnn2C)C1`, the Ki amounted to 5400 nM in assay [3] and 24000 nM in [4].
Take `CCn1nncc1C1=CCCN(C)C1`: the values for the Ki in assay [3] and in [4] were 318 nM and 1700 nM, respectively.
Regarding `C=CCn1nnc(C2=CCCN(C)C2)n1`, the Ki in [1] was found to be 140 nM; in assay [2] it was 46 nM; in assay [3], 13 nM; in [4], 21 nM. Moreover, the Ratio in the assay listed under Rattus norvegicus [5] is 11; in the assay filed under Rattus norvegicus [6], 2.2.
For `CCCCn1ncc(C2=CCCN(C)C2)n1`, the Ki in assay [1] is 48 nM; in assay [2], 37 nM; in assay [3], 2.5 nM; in [4] it was 13 nM. For the same compound, the figures for the Ratio in the assay filed under Rattus norvegicus [5] and in the assay listed under Rattus norvegicus [6] were 19 and 2.8, respectively.
With `CCn1nnc(C2=CCCN(C(C)C)C2)n1`, the results for the Ki in [3] and in assay [4] were 300 nM and 270 nM, respectively.
Take `C=CCn1ncc(C2CCCNC2)n1` (stereo in doubt; (-)-15b): the Ratio in the assay listed under Rattus norvegicus [5] turned out to be 14; in the assay filed under Rattus norvegicus [6] it was 1.8. In addition, the ED50 in assay [7], in assay [8] and in assay [9] was more than 130 µmol/kg each time.
`CC1C=C(c2nnn(C)n2)CNC1` (stereo not drawn): the inhibition constant Ki in assay [3] was 69 nM; in assay [4], 180 nM.
With `CC(C)n1nnc(C2=CCCN(C)C2)n1`, the Ki in assay [1] was 530 nM; in assay [2], 270 nM; in assay [3], 85 nM; in assay [4], 84 nM. For the same compound, the figures for the Ratio in the assay listed under Rattus norvegicus [5] and in the assay filed under Rattus norvegicus [6] were 6.2 and 3.2, respectively.
`C#CCn1ncc(C2=CC(C)CNC2)n1` (stereo not drawn): the Ki in assay [3] is 31 nM; in [4], 30 nM.
As to `CN1CCC=C(c2nnn(C)n2)C1`, the Ki came out at 790 nM in assay [1], 230 nM in assay [2], 6.1 nM in assay [3] and 250 nM in assay [4]. The Ratio in the assay listed under Rattus norvegicus [5] is 130; in the assay listed under Rattus norvegicus [6], 0.9.
Take `C#CCn1ncc(C2CCCNC2)n1` (single isomer, unassigned; (+)): the Ki in [1] worked out at 230 nM; in assay [2], 30 nM; in assay [3], 5.2 nM; in [4] it was 170 nM.
With `C#CCn1nnc(C2=CCCN(C)C2)n1`, the inhibitory constant (Ki) was found to be 230 nM in assay [1], 100 nM in assay [2], 4.5 nM in [3] and 44 nM in assay [4]. In addition, the Ratio is 51 in the assay filed under Rattus norvegicus [5] and 2.3 in the assay listed under Rattus norvegicus [6].
Regarding `C#CCn1ncc(C2CCCNC2)n1` (stereo in doubt; (-)-15c) [listing 1 of 2 here], the Ratio in the assay listed under Rattus norvegicus [5] was determined as 35; in the assay listed under Rattus norvegicus [6], 0.2. For the same compound, the ED50 was 41 µmol/kg in assay [7], 20 µmol/kg in assay [8] and 11 µmol/kg in assay [9].
As to `CCCN1CCC=C(c2nnn(CC)n2)C1`, the Ki was 450 nM in [3] and 900 nM in assay [4].
With `CC1=C(c2nnn(C)n2)CNCC1`, the Ki was 570 nM in [3] and 960 nM in [4].
Turning to `CCN1CCC=C(c2nnn(CC)n2)C1`, the figures for the Ki in [3] and in assay [4] were 78 nM and 140 nM, respectively.
On to `C=CCn1ncc(C2=CCCN(C)C2)n1`, for which the Ki is 43 nM in [1], 32 nM in [2], 4.7 nM in assay [3] and 6.3 nM in assay [4]. In addition, the figures for the Ratio in the assay filed under Rattus norvegicus [5] and in the assay listed under Rattus norvegicus [6] were 9.1 and 5.1, respectively.
Regarding `CCCn1ncc(C2=CCCNC2)n1`, the Ki in assay [1] was found to be 270 nM; in assay [2], 210 nM; in [3] it was 6.1 nM; in assay [4], 77 nM. Besides, the Ratio in the assay filed under Rattus norvegicus [5] is 44; in the assay filed under Rattus norvegicus [6], 2.7.
Turning to `CCn1cc(C2=CCCN(C)C2)nn1`, the Ki is 990 nM in assay [3] and 770 nM in assay [4].
With `CN1CCCC(c2nnn(C)n2)C1` (racemic), the values for the Ki in assay [3] and in [4] were 1200 nM and 4800 nM, respectively.
As for `C#CCn1ncc(C2=CCCN(C)C2)n1`, the Ki was determined as 41 nM in [1], 22 nM in assay [2], 1.6 nM in [3] and 7.7 nM in assay [4]. The values for the Ratio in the assay filed under Rattus norvegicus [5] and in the assay filed under Rattus norvegicus [6] were 26 and 2.9, respectively.
As for `C#CCn1ncc(C2CCCNC2)n1` (racemic), the Ki stood at 320 nM in assay [1], 130 nM in assay [2], 2.5 nM in assay [3] and 84 nM in assay [4].
For `C#CCn1ncc(C2CCCNC2)n1` (stereo in doubt; (-)-15c) [listing 2 of 2 here], the figures for the Ki in [1], in [3] and in [4] were 270 nM, 7.8 nM and 140 nM, respectively.
As to `CCn1ncc(C2CCCNC2)n1` (racemic), the inhibitory constant (Ki) is 530 nM in [1], 280 nM in assay [2], 11 nM in assay [3] and 260 nM in [4]. Moreover, the Ratio in the assay filed under Rattus norvegicus [5] was 48; in the assay listed under Rattus norvegicus [6] it was 1.1.
As to `CCCn1ncc(C2=CCCN(C)C2)n1`, the Ki in assay [1] is 47 nM; in assay [2], 38 nM; in assay [3], 2.6 nM; in assay [4], 15 nM. Moreover, the values for the Ratio in the assay filed under Rattus norvegicus [5] and in the assay listed under Rattus norvegicus [6] were 18 and 2.5, respectively.
Turning to `CCCCn1nnc(C2=CCCN(C)C2)n1`, the Ki in [1] amounted to 81 nM; in assay [2], 220 nM; in [3], 5 nM; in assay [4], 37 nM. For the same compound, the Ratio in the assay filed under Rattus norvegicus [5] came out at 16; in the assay listed under Rattus norvegicus [6], 5.9.
Take `CCCCCCCCn1nnc(C2=CCCN(C)C2)n1`: the Ki in assay [1] is 38 nM; in [2], 75 nM; in assay [3], 71 nM; in assay [4] it was 27 nM. For the same compound, the Ratio in the assay filed under Rattus norvegicus [5] amounted to 0.5; in the assay listed under Rattus norvegicus [6], 2.8.
In the case of `Cn1ncc(C2=CCCNC2)n1`, the Ki in assay [1] turned out to be 570 nM; in assay [2], 90 nM; in assay [3], 0.34 nM; in [4], 500 nM. For the same compound, the Ratio in the assay filed under Rattus norvegicus [5] stood at 1700; in the assay filed under Rattus norvegicus [6], 0.2.
Consider `C#CCn1nnc(C2CCCNC2)n1` (racemic), for which the figures for the Ki in assay [3] and in [4] were 31 nM and 260 nM, respectively.
`CCCCCCn1nnc(C2=CCCN(C)C2)n1`: the Ki in [1] is 100 nM; in [2], 220 nM; in assay [3], 52 nM; in [4], 32 nM. In addition, the Ratio in the assay filed under Rattus norvegicus [5] worked out at 1.9; in the assay filed under Rattus norvegicus [6], 6.9.
For the compound `CCCCN1CCC=C(c2nnn(CC)n2)C1`, the Ki in assay [3] was 340 nM; in assay [4], 1400 nM.
Take `CCCn1nnc(C2=CCCN(C)C2)n1`: the Ki in [1] was determined as 100 nM; in [2] it was 180 nM; in [3], 2.8 nM; in assay [4], 57 nM. Besides, the Ratio in the assay filed under Rattus norvegicus [5] was found to be 36; in the assay filed under Rattus norvegicus [6], 3.2.
Turning to `Cn1nnc(C2=CCCNC2)n1`, the Ki in assay [3] came to 4.5 nM; in [4], 1350 nM.
On to `CCCCn1ncc(C2=CCCNC2)n1`, for which the Ki in assay [1] was found to be 250 nM; in assay [2] it was 130 nM; in assay [3], 4.9 nM; in [4] it was 100 nM. The Ratio was 51 in the assay filed under Rattus norvegicus [5] and 1.3 in the assay filed under Rattus norvegicus [6].
With `CC1CC=C(c2nnn(C)n2)CN1` (stereo not drawn), the Ki in [3] is 180 nM; in assay [4], 900 nM.
Take `CCCCCn1nnc(C2=CCCN(C)C2)n1`: the Ki amounted to 130 nM in [1], 110 nM in assay [2], 16 nM in assay [3] and 26 nM in [4]. The values for the Ratio in the assay filed under Rattus norvegicus [5] and in the assay listed under Rattus norvegicus [6] were 8.1 and 4.2, respectively.
